# From ChEMBL document CHEMBL3286267, “Discovery of MK-4409, a Novel Oxazole FAAH Inhibitor for the Treatment of Inflammatory and Neuropathic Pain” (ACS Med Chem Lett, 2014)
# Active and inactive are the calls of the source. The rule behind the calls is not given here.
# Key:
# [1] = Half life in rat at 1 mg/kg, iv and 2 mg/kg, po; type: ADME, organism-based; settings: in vivo
# In short: (§1)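 Rat PK given 1 mg/kg iv in DMSO/PEG400/H2O 20/60/20 and 2 mg/kg po in either Imwitor/Tween 1/1 or PEG400/Tween80/H2O 40/10/50. Half-life, clearance, volume of distribution, dose-normalized AUC (AUCN) and oral bioavailability were derived.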
# Rattus norvegicus [2] = experiment: Analgesic activity in Sprague-Dawley rat complete Freund's adjuvant-induced inflammatory pain model assessed as reversal of mechanical allodynia at 30 mg/kg, po single dose measured after 1 hr; type: functional
# In short: (§2)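 Inflammatory pain induced in rats by intraplantar injection of complete Freund's adjuvant into the hind paw. Mechanical allodynia was assessed at 1 and 3 h after a single oral dose. For each rat, percent reversal = (postdose – predose)/(preinjury – predose), averaged over n = 6.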
# Rattus norvegicus [3] = experiment: Dose normalized AUC in rat at 1 mg/kg, iv and 2 mg/kg, po; type: ADME, organism-based; settings: in vivo; in short: as §1
# [4] = target: T1, Fatty-acid amide hydrolase 1 (Rattus norvegicus, UniProt P97612); experiment: Inhibition of rat FAAH lysate using AMCAA as substrate by fluorescence assay
# T1 sequence (P97612 whole entry): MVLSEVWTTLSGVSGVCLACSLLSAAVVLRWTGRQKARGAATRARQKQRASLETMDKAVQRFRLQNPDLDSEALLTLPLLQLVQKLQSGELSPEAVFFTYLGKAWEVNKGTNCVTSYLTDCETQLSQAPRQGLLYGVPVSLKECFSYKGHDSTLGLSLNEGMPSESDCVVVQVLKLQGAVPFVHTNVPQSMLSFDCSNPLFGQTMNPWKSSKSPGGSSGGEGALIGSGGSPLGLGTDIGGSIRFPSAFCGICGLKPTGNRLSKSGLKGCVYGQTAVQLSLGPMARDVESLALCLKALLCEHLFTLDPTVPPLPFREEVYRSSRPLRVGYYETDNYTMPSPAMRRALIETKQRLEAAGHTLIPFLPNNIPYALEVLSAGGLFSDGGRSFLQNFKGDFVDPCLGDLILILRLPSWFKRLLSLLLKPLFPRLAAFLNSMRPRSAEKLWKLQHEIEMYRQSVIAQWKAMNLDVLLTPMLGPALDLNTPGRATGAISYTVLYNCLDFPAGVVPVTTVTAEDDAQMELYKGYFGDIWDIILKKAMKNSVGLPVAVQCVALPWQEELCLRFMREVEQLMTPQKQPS
# In short: (§3)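 In vitro assays, with values reported as the average of at least three duplicates.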
# [5] = target: T2, Fatty-acid amide hydrolase 1 (Homo sapiens, UniProt O00519); experiment: Inhibition of human FAAH lysate using AMCAA as substrate by fluorescence assay; in short: as §3
# T2 sequence (O00519 whole entry): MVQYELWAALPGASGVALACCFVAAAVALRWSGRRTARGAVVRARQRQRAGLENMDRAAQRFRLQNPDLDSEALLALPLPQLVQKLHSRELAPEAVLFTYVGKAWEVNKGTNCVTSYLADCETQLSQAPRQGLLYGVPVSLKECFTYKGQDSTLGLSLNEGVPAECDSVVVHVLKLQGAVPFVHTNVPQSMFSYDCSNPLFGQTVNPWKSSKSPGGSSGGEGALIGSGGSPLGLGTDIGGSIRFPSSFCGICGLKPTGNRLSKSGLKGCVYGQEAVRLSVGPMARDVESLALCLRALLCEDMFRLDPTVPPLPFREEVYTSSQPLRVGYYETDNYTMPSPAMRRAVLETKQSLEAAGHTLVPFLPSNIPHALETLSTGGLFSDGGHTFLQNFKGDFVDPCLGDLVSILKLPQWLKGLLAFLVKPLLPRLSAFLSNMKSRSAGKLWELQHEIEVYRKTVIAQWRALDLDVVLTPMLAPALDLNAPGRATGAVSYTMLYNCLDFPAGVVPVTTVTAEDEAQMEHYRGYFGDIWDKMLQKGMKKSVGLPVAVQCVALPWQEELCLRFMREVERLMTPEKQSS
# [6] = target: Voltage-gated inwardly rectifying potassium channel KCNH2 (Homo sapiens, UniProt Q12809); experiment: Displacement of [35S]MK-499 from human ERG
# In short: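 hERG K+ channel binding assay measuring displacement of the radiolabelled channel blocker [35S]MK-499. Values are averages of at least three duplicates.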
# [7] = Inhibition of human vesicular monoamine transporter; in short: as §3
# [8] = Volume of distribution at steady state in rat at 1 mg/kg, iv and 2 mg/kg, po; type: ADME, organism-based; settings: in vivo, read-out: Vdss; in short: as §1
# Rattus norvegicus [9] = experiment: Analgesic activity in Sprague-Dawley rat complete Freund's adjuvant-induced inflammatory pain model assessed as reversal of mechanical allodynia at 30 mg/kg, po single dose measured after 3 hrs; type: functional; in short: as §2
# [10] = Clearance in rat at 1 mg/kg, iv and 2 mg/kg, po; type: ADME, organism-based; settings: in vivo; in short: as §1
# [11] = Solubility in fasted state simulated intestinal fluid; type: ADME
# [12] = Bioavailability in rat at 1 mg/kg, iv and 2 mg/kg, po; type: ADME, organism-based; settings: in vivo; in short: as §1
# Rattus norvegicus [13] = experiment: Analgesic activity in Sprague-Dawley rat complete Freund's adjuvant-induced inflammatory pain model assessed as reversal of mechanical allodynia at 10 mg/kg, po single dose measured after 1 hr; type: functional; in short: as §2
# Rattus norvegicus [14] = experiment: Analgesic activity in Sprague-Dawley rat complete Freund's adjuvant-induced inflammatory pain model assessed as reversal of mechanical allodynia at 10 mg/kg, po single dose measured after 3 hrs; type: functional; in short: as §2
# Rattus norvegicus [15] = experiment: Analgesic activity in Sprague-Dawley rat complete Freund's adjuvant-induced inflammatory pain model assessed as reversal of mechanical allodynia at 2 mg/kg/day, ip measured up to 5 days; type: functional, organism-based
# In short: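 Inflammatory pain induced in rats by intraplantar injection of complete Freund's adjuvant into the hind paws. Mechanical allodynia was followed under a chronic repeated-dosing paradigm across several days to check for loss of antinociception (tachyphylaxis).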
# Sequence of Voltage-gated inwardly rectifying potassium channel KCNH2 (Q12809 whole entry): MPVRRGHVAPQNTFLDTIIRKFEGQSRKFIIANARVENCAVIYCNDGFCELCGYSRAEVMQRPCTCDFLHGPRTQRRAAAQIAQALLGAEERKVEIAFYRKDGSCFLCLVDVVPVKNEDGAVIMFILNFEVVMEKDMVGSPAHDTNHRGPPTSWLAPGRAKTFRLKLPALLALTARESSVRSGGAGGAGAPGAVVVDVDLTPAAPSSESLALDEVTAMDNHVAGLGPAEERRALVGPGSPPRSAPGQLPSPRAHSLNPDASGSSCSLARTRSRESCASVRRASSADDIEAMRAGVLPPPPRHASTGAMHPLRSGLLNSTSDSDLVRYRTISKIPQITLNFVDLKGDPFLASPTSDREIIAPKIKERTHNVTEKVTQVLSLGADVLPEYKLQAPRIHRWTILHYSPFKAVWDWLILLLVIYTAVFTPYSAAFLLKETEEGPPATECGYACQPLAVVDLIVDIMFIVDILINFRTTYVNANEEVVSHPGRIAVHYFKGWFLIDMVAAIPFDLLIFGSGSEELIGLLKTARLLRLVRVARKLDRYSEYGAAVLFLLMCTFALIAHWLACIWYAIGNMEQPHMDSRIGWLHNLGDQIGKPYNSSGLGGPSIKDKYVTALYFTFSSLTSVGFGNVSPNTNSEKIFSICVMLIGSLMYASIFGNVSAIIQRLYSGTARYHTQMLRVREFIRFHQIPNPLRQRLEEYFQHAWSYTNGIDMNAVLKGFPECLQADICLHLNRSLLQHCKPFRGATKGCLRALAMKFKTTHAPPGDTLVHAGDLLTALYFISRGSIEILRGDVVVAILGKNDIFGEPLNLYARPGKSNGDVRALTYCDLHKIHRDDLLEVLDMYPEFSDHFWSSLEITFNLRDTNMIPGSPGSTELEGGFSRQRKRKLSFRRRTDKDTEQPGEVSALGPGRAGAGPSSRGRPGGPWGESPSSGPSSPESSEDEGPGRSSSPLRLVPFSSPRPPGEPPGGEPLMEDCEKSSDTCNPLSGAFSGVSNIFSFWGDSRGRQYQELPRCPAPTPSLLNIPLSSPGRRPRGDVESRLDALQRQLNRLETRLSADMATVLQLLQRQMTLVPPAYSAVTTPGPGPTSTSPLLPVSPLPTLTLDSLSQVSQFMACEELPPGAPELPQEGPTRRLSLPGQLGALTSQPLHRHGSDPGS
smiles,measurement,setting,value
Clc1ccc(Sc2cn(-c3cccnc3)nc2-c2ccc(-c3ncon3)cc2)cc1,half-life,[1],2.57 h
same,Activity,Rattus norvegicus [2],49%
same,AUC/dose,Rattus norvegicus [3],0.39 µM·kg·h/mg
same,IC50,[4],4.8 nM
same,IC50,[5],13 nM
same,Ki,[6],5210 nM
same,EC50,[7],137 nM
same,Vd,[8],7.8 L/kg
same,Activity,Rattus norvegicus [9],62%
same,clearance,[10],34 mL/min/kg
same,solubility,[11],27 µg/mL
same,bioavailability,[12],35%
CS(=O)(=O)c1ccc(-c2nc(-c3ccc(F)cc3)oc2Sc2ccc(Cl)cn2)cc1,Activity,Rattus norvegicus [13],46%
same,IC50,[4],21 nM
same,Ki,[6],2500 nM
same,EC50,[7],14000 nM
same,Activity,Rattus norvegicus [14],44%
Cc1c(C(=O)c2cccc3ccccc23)c2cccc3c2n1[C@H](CN1CCOCC1)CO3,Activity,Rattus norvegicus [15],inactive
Clc1ccc(Sc2c[nH]nc2-c2ccc3c(c2)OCCO3)cc1,IC50,[4],125 nM
same,IC50,[5],119 nM
same,Ki,[6],1540 nM
CS(=O)(=O)c1ccc(-c2nc(-c3ccccc3)oc2Sc2ccc(Cl)cc2)cc1,IC50,[4],6 nM
same,IC50,[5],13 nM
same,Ki,[6],28500 nM
